{"data": "Assay results pooled from the literature", "ERBB2": "Receptor tyrosine-protein kinase erbB-2 (ERBB2, Homo sapiens, UniProt P04626)", "gyrA": "DNA gyrase subunit A (gyrA, Escherichia coli K-12, UniProt P0AES4)", "gag-pol reverse transcriptase": "Gag-Pol polyprotein, reverse transcriptase (gag-pol, Human immunodeficiency virus 1, UniProt P03366)", "note": "Lines come from different studies, so protocols differ."}
{"Compound": "CC[C@@H](C(=O)Nc1ccc(C(N)=O)c(F)c1)n1cc(OC)c(-c2cc(Cl)ccc2-n2cc(C(F)(F)F)nn2)cc1=O", "target": "Plasminogen (PLG, Homo sapiens, UniProt P00747)", "read-out": "enzyme activity", "mode": "inhibitor", "IC50 [nM]": 2100}
{"Compound": "COc1ccc2c(Oc3ccc4c(C(=O)Nc5ccccc5N)cccc4c3)ccnc2c1", "target": "ERBB2", "read-out": "enzyme activity", "mode": "inhibitor", "IC50 [nM]": "> 500"}
{"Compound": "CC(C)c1cccc2c(-c3ccccc3)cc(-c3ccc(-c4ccc(C(=O)O)cc4)[nH]3)nc12", "target": "Retinoic acid receptor alpha (RARA, Homo sapiens, UniProt P10276)", "read-out": "reporter gene", "mode": "antagonist", "IC50 [nM]": 15}
{"Compound": "O=C1N=C(Nc2ccccc2)S/C1=C\\c1ccccc1OCc1cn(Cc2ccc(Cl)cc2)nn1", "target": "Aldo-keto reductase family 1 member A1 (AKR1A1, Homo sapiens, UniProt P14550)", "read-out": "enzyme activity", "mode": "inhibitor", "method": "absorbance", "pH": "pH 6.2", "IC50 [nM]": 54000}
{"Compound": "C/C(=C\\c1ccc(C#N)cc1)C(=O)Nc1ccc(C(=O)N[C@@H](CC(N)=O)C(=O)Nc2ccc(C(=O)Nc3ccc(C(=O)Nc4ccc(C(=O)O)cc4)c(O)c3OC(C)C)cc2)cc1", "target": "gyrA", "read-out": "enzyme activity", "mode": "inhibitor", "IC50 [nM]": 200}
{"Compound": "Cc1cc(C)cc(S(=O)(=O)c2c(C(=O)NCCCCNS(=O)(=O)c3ccc([N+](=O)[O-])cc3)[nH]c3ccc(Cl)cc23)c1", "target": "gag-pol reverse transcriptase", "read-out": "enzyme activity", "mode": "inhibitor", "method": "ELISA", "IC50 [nM]": 150}
{"Compound": "N#Cc1ccc(Nc2nc(N)cc(Oc3c(F)cc(-c4cccc(F)c4)cc3F)n2)cc1", "target": "gag-pol reverse transcriptase", "read-out": "enzyme activity", "mode": "inhibitor", "IC50 [nM]": 70}
{"Compound": "CC(C)Oc1c(NC(=O)c2ccc(NC(=O)[C@H](CC(N)=O)NC(=O)c3ccc(NC(=O)c4ccc(NC(=O)c5ccc([N+](=O)[O-])cc5)cc4)cc3)cc2)ccc(C(=O)Nc2ccc(C(=O)O)cc2)c1O", "target": "gyrA", "read-out": "enzyme activity", "mode": "inhibitor", "IC50 [nM]": 2500}
{"Compound": "CC(=O)N[C@@H]1[C@@H](O)[C@H](O)[C@@H](CO)S[C@@H]1OP(=O)(O)OP(=O)(O)OC[C@H]1O[C@@H](n2ccc(=O)[nH]c2=O)[C@H](O)[C@@H]1O", "target": "UDP-N-acetylglucosamine--peptide N-acetylglucosaminyltransferase 110 kDa subunit (OGT, Homo sapiens, UniProt O15294)", "read-out": "enzyme activity", "mode": "inhibitor", "IC50 [nM]": 78800}
{"Compound": "Cc1ccc(S(=O)(=O)NCCNC(=O)c2[nH]c3ccc(Cl)cc3c2S(=O)(=O)c2cc(C)cc(C)c2)cc1", "target": "gag-pol reverse transcriptase", "read-out": "enzyme activity", "mode": "inhibitor", "method": "ELISA", "IC50 [nM]": 75}
{"Compound": "N#Cc1ccc(Nc2nc(N)cc(Oc3ccc(-c4ccc(C#N)cc4)cc3F)n2)cc1", "target": "gag-pol reverse transcriptase", "read-out": "enzyme activity", "mode": "inhibitor", "IC50 [nM]": 30}
{"Compound": "CC(C)Oc1c(NC(=O)c2ccc(NC(=O)[C@H](CC(N)=O)NC(=O)c3ccc(NC(=O)c4ccc(C#N)cc4)cc3)cc2)ccc(C(=O)NC2CCNCC2)c1O", "target": "gyrA", "read-out": "enzyme activity", "mode": "inhibitor", "IC50 [nM]": 500}
{"Compound": "CCn1ncc2c1-c1cnc(N)c(c1)O[C@H](C)c1cc(F)ccc1-c1nn(C)nc1C2", "target": "Protein-tyrosine kinase 2-beta (PTK2B, Homo sapiens, UniProt Q14289)", "read-out": "enzyme activity", "mode": "inhibitor", "method": "radiometric", "IC50 [nM]": 14}
{"Compound": "N=C(N)NC(=O)c1nc(Cl)c(N)nc1N", "target": "delm-1 (Caenorhabditis elegans, UniProt O45402)", "read-out": "ion current", "method": "two-electrode voltage clamp", "notes": "oocytes", "IC50 [nM]": 120000}
{"Compound": "C=CC(=O)Nc1cc(Nc2nccc(Nc3cc(Cl)c(F)cc3C(C)(C)O)n2)c(OC)cc1N1CC[C@@H](N(C)C)C1", "target": "ERBB2", "read-out": "enzyme activity", "mode": "inhibitor", "notes": "with preincubation", "IC50 [nM]": 392}
{"Compound": "CC(C)Oc1c(NC(=O)c2ccc(NC(=O)[C@H](CC(N)=O)NC(=O)c3ccc(NC(=O)c4ccc(C#N)c(F)c4)cc3)cc2)ccc(C(=O)Nc2ccc(C(=O)O)cc2)c1O", "target": "gyrA", "read-out": "enzyme activity", "mode": "inhibitor", "IC50 [nM]": 400}
{"Compound": "O=C1NC(=O)/C(=C/c2ccc(OCCNc3nc4c(cnn4C4CCCC4)c(=O)[nH]3)c(F)c2)S1", "target": "cGMP-dependent 3',5'-cyclic phosphodiesterase (PDE2A, Homo sapiens, UniProt O00408)", "read-out": "enzyme activity", "mode": "inhibitor", "IC50 [nM]": 58}
{"Compound": "N#Cc1ccc(Nc2nc(N)cc(Oc3ccc(-c4ccccc4C#N)cc3F)n2)cc1", "target": "gag-pol reverse transcriptase", "read-out": "enzyme activity", "mode": "inhibitor", "IC50 [nM]": 100}
{"Compound": "COc1ccc(S(=O)(=O)ON=C2C=C(C)C(=O)C(C)=C2)cc1", "target": "Histone acetyltransferase p300 (EP300, Homo sapiens, UniProt Q09472)", "read-out": "enzyme activity", "mode": "inhibitor", "method": "fluorescence", "IC50 [nM]": 1980}
{"Compound": "Cc1cc(C(=O)Nc2ccc(C(=O)N[C@@H](CC(N)=O)C(=O)Nc3ccc(C(=O)Nc4ccc(C(=O)Nc5ccc(C(=O)O)cc5)c(O)c4OC(C)C)cc3)cc2)ccc1C#N", "target": "gyrA", "read-out": "enzyme activity", "mode": "inhibitor", "IC50 [nM]": 1600}
{"Compound": "N#Cc1ccc(Nc2nc(N)cc(Oc3ccc(-c4ccc(C#N)cc4)cc3C#N)n2)cc1", "target": "gag-pol reverse transcriptase", "read-out": "enzyme activity", "mode": "inhibitor", "IC50 [nM]": 30}
{"Compound": "COc1ccc(-c2oc3ncnc(NCc4ccccc4)c3c2-c2ccc(OC)cc2)cc1", "target": "Receptor tyrosine-protein kinase erbB-2 (ERBB2, Homo sapiens, UniProt P04626, D769Y)", "read-out": "enzyme activity", "mode": "inhibitor", "method": "radiometric", "IC50 [nM]": 790}
{"Compound": "N#Cc1ccc(Nc2nc(N)cc(Oc3ccc(-c4ccc(C#N)cc4)c(F)c3)n2)cc1", "target": "gag-pol reverse transcriptase", "read-out": "enzyme activity", "mode": "inhibitor", "IC50 [nM]": 50}
{"Compound": "COc1cc(C(=O)Nc2ccc(C(=O)N[C@@H](CC(N)=O)C(=O)Nc3ccc(C(=O)Nc4ccc(C(=O)Nc5ccc(C(=O)O)cc5)c(O)c4OC(C)C)cc3)cc2)ccc1C#N", "target": "gyrA", "read-out": "enzyme activity", "mode": "inhibitor", "IC50 [nM]": 1800}
{"Compound": "CCOC(=O)N1CCC(CN(Cc2ccc(Cl)cc2)Cc2ccc([N+](=O)[O-])s2)C1 (centres unmarked)", "target": "Oxysterols receptor LXR-alpha (NR1H3, Homo sapiens, UniProt Q13133)", "read-out": "ligand displacement", "method": "radioligand", "IC50 [nM]": 13000}
{"Compound": "O=C(Nc1cccc2[nH]ccc12)c1ccccc1", "target": "Alpha-synuclein, monomer (SNCA, Homo sapiens, UniProt P37840)", "read-out": "amyloid aggregation", "mode": "inhibitor", "method": "fluorescence", "IC50 [nM]": "~12900"}
{"Compound": "N#Cc1ccc(Nc2nc(N)cc(Oc3ccc(-c4ccccc4)cc3)n2)cc1", "target": "gag-pol reverse transcriptase", "read-out": "enzyme activity", "mode": "inhibitor", "IC50 [nM]": 570}
{"Compound": "Cc1cc(C)cc(S(=O)(=O)c2c(C(=O)NCCCCCNS(=O)(=O)c3ccc(Cl)cc3)[nH]c3ccc(Cl)cc23)c1", "target": "gag-pol reverse transcriptase", "read-out": "enzyme activity", "mode": "inhibitor", "method": "ELISA", "IC50 [nM]": 120}
{"Compound": "CS(=O)(=O)/C(C#N)=C/c1cccn1S(=O)(=O)c1c(F)c(F)c(F)c(F)c1F", "target": "Protein phosphatase methylesterase 1 (Homo sapiens, UniProt Q9Y570)", "read-out": "enzyme activity", "mode": "inhibitor", "IC50 [nM]": "> 20000"}
{"Compound": "CC(C)Oc1c(NC(=O)c2ccc(NC(=O)[C@H](CC(N)=O)NC(=O)c3ccc(NC(=O)c4ccc(C#N)cc4)cc3)cc2)ccc(C(=O)O)c1O", "target": "gyrA", "read-out": "enzyme activity", "mode": "inhibitor", "IC50 [nM]": 9400}
{"Compound": "Cc1cc(C)cc(S(=O)(=O)c2c(C(=O)NCCCNS(=O)(=O)c3cccs3)[nH]c3ccc(Cl)cc23)c1", "target": "gag-pol reverse transcriptase", "read-out": "enzyme activity", "mode": "inhibitor", "method": "ELISA", "IC50 [nM]": 190}
{"Compound": "CCCCN1/C(=C/C=C(Br)/C=C/C2=[N+](CCCC)c3ccc(Br)cc3C2(C)C)C(C)(C)c2cc(Br)ccc21", "target": "Protein arginine N-methyltransferase 6 (PRMT6, Homo sapiens, UniProt Q96LA8)", "read-out": "enzyme activity", "mode": "inhibitor", "method": "radiometric", "IC50 [nM]": 2430}
{"Compound": "CC/C(=N\\NC(=O)C(C)Nc1ccccc1)c1ccc(O)c(C)c1O (centres unmarked)", "target": "cAMP-dependent protein kinase catalytic subunit alpha (PRKACA, Homo sapiens, UniProt P17612)", "read-out": "enzyme activity", "mode": "inhibitor", "IC50 [nM]": 22.5}
{"Compound": "Cc1cc(C)cc(S(=O)(=O)c2c(C(=O)NCCCCCNS(=O)(=O)c3ccccc3)[nH]c3ccc(Cl)cc23)c1", "target": "gag-pol reverse transcriptase", "read-out": "enzyme activity", "mode": "inhibitor", "method": "ELISA", "IC50 [nM]": 120}
{"Compound": "N#Cc1ccc(Nc2nc(N)cc(Oc3ccc(-c4ccc(F)cc4)cc3)n2)cc1", "target": "gag-pol reverse transcriptase", "read-out": "enzyme activity", "mode": "inhibitor", "IC50 [nM]": 200}
{"Compound": "Cc1cc(C)cc(S(=O)(=O)c2c(C(=O)NCCNS(=O)(=O)c3ccc(-c4ccccc4)cc3)[nH]c3ccc(Cl)cc23)c1", "target": "gag-pol reverse transcriptase", "read-out": "enzyme activity", "mode": "inhibitor", "method": "ELISA", "IC50 [nM]": 180}
{"Compound": "N#Cc1ccc(Nc2nc(N)cc(Oc3ccc(-c4cccc(C#N)c4)cc3)n2)cc1", "target": "gag-pol reverse transcriptase", "read-out": "enzyme activity", "mode": "inhibitor", "IC50 [nM]": 700}
{"Compound": "Cc1cc(C)cc(S(=O)(=O)c2c(C(=O)NCCCCCNS(=O)(=O)c3ccc(F)cc3)[nH]c3ccc(Cl)cc23)c1", "target": "gag-pol reverse transcriptase", "read-out": "enzyme activity", "mode": "inhibitor", "method": "ELISA", "IC50 [nM]": 150}
{"Compound": "CC(C)Oc1c(NC(=O)c2ccc(NC(=O)[C@H](CC(N)=O)NC(=O)c3ccc(NC(=O)C(C)Sc4ccc(C#N)cc4)cc3)cc2)ccc(C(=O)Nc2ccc(C(=O)O)cc2)c1O (some centres unmarked)", "target": "gyrA", "read-out": "enzyme activity", "mode": "inhibitor", "IC50 [nM]": 800}
{"Compound": "Cc1cc(C)cc(S(=O)(=O)c2c(C(=O)NCCCNS(=O)(=O)c3ccccc3)[nH]c3ccc(Cl)cc23)c1", "target": "gag-pol reverse transcriptase", "read-out": "enzyme activity", "mode": "inhibitor", "method": "ELISA", "IC50 [nM]": 84}
{"Compound": "Cc1cnc(-c2ccc(-c3ccc(NC(=O)Nc4c(F)cc(F)cc4F)cc3F)c3c2C(=O)NC3)[nH]1", "target": "STE20-like serine/threonine-protein kinase (SLK, Homo sapiens, UniProt Q9H2G2)", "read-out": "enzyme activity", "mode": "inhibitor", "IC50 [nM]": 14.3}
